Experimental data as given in ChEMBL document CHEMBL3112570, “Design, synthesis, and evaluation of pyrrolo[2,1-f][1,2,4]triazine derivatives as novel hedgehog signaling pathway inhibitors” (Bioorg Med Chem, 2014).

How the values were obtained:
[1] = Inhibition of hedgehog signaling pathway in mouse NIH/3T3 cells after 48 hrs by Gli-luciferase reporter gene assay; format: cell-based; settings: NIH3T3, 48 h
In short: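 NIH3T3 cells stably carrying a Gli-luciferase reporter, kept in DMEM + 10% FBS with puromycin. Seeded at 2 × 10⁴ cells/well and cultured overnight at 37 °C, 5% CO₂. Compounds added as an 8-point series (0.05–300 nM) in medium with 0.5% FBS plus Sonic Hedgehog agonist 0.7 µg/mL, n = 4 wells per concentration, 48 h. […] Lysates read by dual-luciferase.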

[2] = Cmax in Sprague-Dawley rat at 1 mg/kg, iv by LC/MS/MS analysis; format: ADME, organism-based; set-up: dose 1 mg/kg, route intravenous; settings: in vivo
In short: (§1)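 Sprague-Dawley rats dosed iv at 1 mg/kg (n = 3). Blood samples were centrifuged at 4000 rpm for 5 min at 4 °C to give plasma. PK parameters were derived from plasma concentration-time data by noncompartmental analysis.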

[3] = Clearance in Sprague-Dawley rat at 1 mg/kg, iv by LC/MS/MS analysis; format: ADME, organism-based; set-up: dose 1 mg/kg, route intravenous; settings: in vivo; in short: as §1
[4] = Mean residence time (0 to t) in Sprague-Dawley rat at 1 mg/kg, iv by LC/MS/MS analysis; format: ADME, organism-based; set-up: dose 1 mg/kg, route intravenous; settings: in vivo; in short: as §1
[5] = AUC in Sprague-Dawley rat at 1 mg/kg, iv by LC/MS/MS analysis; format: ADME, organism-based; set-up: dose 1 mg/kg, route intravenous; settings: plasma; in short: as §1
[6] = Apparent volume of distribution in Sprague-Dawley rat at 1 mg/kg, iv by LC/MS/MS analysis; format: ADME, organism-based; set-up: dose 1 mg/kg, route intravenous; settings: in vivo, read-out: Vz; in short: as §1
[7] = Elimination half life in Sprague-Dawley rat at 1 mg/kg, iv by LC/MS/MS analysis; format: ADME, organism-based; set-up: dose 1 mg/kg, route intravenous; settings: in vivo, read-out: beta t1/2 (converted); in short: as §1

Row | SMILES | IC50 [1] [nM] | Cmax [2] [ng/mL] | clearance [3] [mL/min/kg] | MRT last [4] [h] | AUC [5] [ng·h/mL] | Vd [6] [L/kg] | half-life [7] [h]
1 | Cc1ccc(CN2CCCCC2)cc1NC(=O)c1ccc(Nc2nc(-c3cnn(C)c3)c3cccn3n2)cc1 | 11.1 |  |  |  |  |  | 
2 | Cc1ccc(CN2CCN(C)CC2)cc1NC(=O)c1ccc(Nc2nc(-c3cnn(C)c3)c3cccn3n2)cc1 | 7.5 |  |  |  |  |  | 
3 | Cc1cccc(C)c1NC(=O)c1ccc(Nc2nc(C)c(C)c(-c3ccc(OC(F)(F)F)cc3)n2)cc1 | 1.6 |  |  |  |  |  | 
4 | Cc1cccc(C)c1NC(=O)c1ccc(Nc2nc(-c3ccc(OC(F)(F)F)cc3)c3cccn3n2)cc1 | 1.6 | 2440 | 9.66 | 4.68 | 1430 | 12.6 | 15.2
5 | Cc1ccc(CN2CCN(C)CC2)cc1NC(=O)c1ccc(Nc2nc(-c3ccc(OC(F)(F)F)cc3)c3cccn3n2)cc1 | 1.7 |  |  |  |  |  | 
6 | Cc1ccc(CN2CCOCC2)cc1NC(=O)c1ccc(Nc2nc(-c3cccnc3)c3cccn3n2)cc1 | 1.6 |  |  |  |  |  | 
7 | CCc1cnc(Nc2ccc(C(=O)Nc3c(C)cccc3C)cc2)nc1-c1ccc(OC(F)(F)F)cc1 | 5.3 |  |  |  |  |  | 
8 | O=C(Nc1cccc(CN2CCOCC2)c1)c1ccc(Nc2nc(-c3ccc(OC(F)(F)F)cc3)c3cccn3n2)cn1 | 8.8 |  |  |  |  |  | 
9 | Cc1ccc(CN2CCCC2)cc1NC(=O)c1ccc(Nc2nc(-c3ccc(OC(F)(F)F)cc3)c3cccn3n2)cc1 | 1.7 |  |  |  |  |  | 
10 | CS(=O)(=O)c1ccc(C(=O)Nc2ccc(Cl)c(-c3ccccn3)c2)c(Cl)c1 [VISMODEGIB] | 7.2 | 1250 | 6.77 | 2.23 | 2460 |  | 1.64
11 | Cc1ccc(CN2CCCC2)cc1NC(=O)c1ccc(Nc2nc(-c3cnn(C)c3)c3cccn3n2)cc1 | 12.3 |  |  |  |  |  | 

Now those with a lower IC50 [1], led by results:

Row | IC50 [1] [nM] | Cmax [2] [ng/mL] | clearance [3] [mL/min/kg] | MRT last [4] [h] | AUC [5] [ng·h/mL] | Vd [6] [L/kg] | half-life [7] [h] | SMILES
12 | 1.5 |  |  |  |  |  |  | Cc1ccc(CN2CCOCC2)cc1NC(=O)c1ccc(Nc2nc(-c3ccccc3)c3cccn3n2)cc1
13 | 1.4 |  |  |  |  |  |  | Cc1cc(-c2ccc(OC(F)(F)F)cc2)nc(Nc2ccc(C(=O)Nc3c(C)cccc3C)cc2)n1
14 | 1.2 | 1070 | 21.1 | 1.31 | 791 | 2.19 | 1.23 | Cc1ccc(CN2CCOCC2)cc1NC(=O)c1ccc(Nc2nc(-c3cnn(C)c3)c3cccn3n2)cc1
15 | 1.1 | 4190 | 8.38 | 3.49 | 1940 | 5.97 | 8.34 | Cc1ccc(CN2CCOCC2)cc1NC(=O)c1ccc(Nc2nc(-c3ccc(OC(F)(F)F)cc3)c3cccn3n2)cn1
16 | 1.1 |  |  |  |  |  |  | Cc1ccc(CN2CCOCC2)cc1NC(=O)c1ccc(Nc2nc(-c3ccccn3)c3cccn3n2)cn1
17 | 0.97 | 637 | 22 | 1.64 | 764 | 2.85 | 1.51 | Cc1ccc(CN2CCOCC2)cc1NC(=O)c1ccc(Nc2nc(-c3ccccn3)c3cccn3n2)cc1
18 | 0.83 | 2720 | 6.9 | 4.83 | 2230 | 5.23 | 8.86 | Cc1ccc(CN2CCOCC2)cc1NC(=O)c1ccc(Nc2nc(-c3ccc(OC(F)(F)F)cc3)c3cccn3n2)cc1
19 | 0.8 |  |  |  |  |  |  | CCCc1cc(-c2ccc(OC(F)(F)F)cc2)nc(Nc2ccc(C(=O)Nc3c(C)cccc3C)cc2)n1
20 | 0.73 |  |  |  |  |  |  | Cc1ccc(CN2CCOCC2)cc1NC(=O)c1ccc(Nc2nc(-c3ccccn3)c3cccn3n2)c(F)c1
21 | 0.62 |  |  |  |  |  |  | Cc1ccc(CN2CCCCC2)cc1NC(=O)c1ccc(Nc2nc(-c3ccc(OC(F)(F)F)cc3)c3cccn3n2)cc1
